# Measurements reported in ChEMBL document CHEMBL2176880 (J Med Chem, 2012).
# Experiments:
# [1] = target: T1, Metabotropic glutamate receptor 2 (Homo sapiens, UniProt Q14416); experiment: Positive allosteric modulator activity at human mGlu2R expressed in CHO cells incubated for 30 mins by [35S]GTPgammaS binding assay relative to control; format: functional, cell-based
# Target sequence in this assay (Q14416 19-872 limits assumed): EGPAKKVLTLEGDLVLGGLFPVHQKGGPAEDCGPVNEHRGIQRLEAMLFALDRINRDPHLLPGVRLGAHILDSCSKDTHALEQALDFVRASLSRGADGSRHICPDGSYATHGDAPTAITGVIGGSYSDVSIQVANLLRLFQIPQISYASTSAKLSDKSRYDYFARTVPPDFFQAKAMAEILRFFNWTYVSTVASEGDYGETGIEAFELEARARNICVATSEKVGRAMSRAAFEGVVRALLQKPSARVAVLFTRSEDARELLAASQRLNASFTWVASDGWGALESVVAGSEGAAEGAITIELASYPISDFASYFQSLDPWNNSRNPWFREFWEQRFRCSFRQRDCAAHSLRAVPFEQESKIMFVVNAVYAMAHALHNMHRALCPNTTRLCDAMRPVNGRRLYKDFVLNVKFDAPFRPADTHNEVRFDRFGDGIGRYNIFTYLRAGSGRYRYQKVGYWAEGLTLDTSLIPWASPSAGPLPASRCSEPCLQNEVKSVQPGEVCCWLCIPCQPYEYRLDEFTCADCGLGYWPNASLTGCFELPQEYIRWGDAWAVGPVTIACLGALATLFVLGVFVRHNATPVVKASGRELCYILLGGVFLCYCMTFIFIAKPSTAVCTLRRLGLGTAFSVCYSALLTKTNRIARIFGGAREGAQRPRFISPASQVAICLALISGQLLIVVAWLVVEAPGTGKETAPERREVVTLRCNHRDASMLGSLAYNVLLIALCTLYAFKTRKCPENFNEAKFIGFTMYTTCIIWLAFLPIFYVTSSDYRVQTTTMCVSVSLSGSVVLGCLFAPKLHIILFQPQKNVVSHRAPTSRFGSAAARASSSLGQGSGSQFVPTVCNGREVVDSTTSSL
# [2] = Drug metabolism in human liver microsomes at 5 uM after 15 mins; format: ADME, Microsome; settings: read-out: Drug metabolism
# Summary of the method: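 Compound at 5 μM incubated 15 min with human liver microsomes; read-out is % of compound metabolized. Values are the mean of at least two experiments.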
# [3] = Drug metabolism in mouse liver microsomes at 5 uM after 15 mins; format: ADME, Microsome; settings: read-out: Drug metabolism
# [4] = target: T1, Metabotropic glutamate receptor 2; experiment: Positive allosteric modulator activity at human mGlu2R expressed in CHO cells incubated for 30 mins by [35S]GTPgammaS binding assay; format: functional, cell-based
# Target sequence in this assay (Q14416 whole entry): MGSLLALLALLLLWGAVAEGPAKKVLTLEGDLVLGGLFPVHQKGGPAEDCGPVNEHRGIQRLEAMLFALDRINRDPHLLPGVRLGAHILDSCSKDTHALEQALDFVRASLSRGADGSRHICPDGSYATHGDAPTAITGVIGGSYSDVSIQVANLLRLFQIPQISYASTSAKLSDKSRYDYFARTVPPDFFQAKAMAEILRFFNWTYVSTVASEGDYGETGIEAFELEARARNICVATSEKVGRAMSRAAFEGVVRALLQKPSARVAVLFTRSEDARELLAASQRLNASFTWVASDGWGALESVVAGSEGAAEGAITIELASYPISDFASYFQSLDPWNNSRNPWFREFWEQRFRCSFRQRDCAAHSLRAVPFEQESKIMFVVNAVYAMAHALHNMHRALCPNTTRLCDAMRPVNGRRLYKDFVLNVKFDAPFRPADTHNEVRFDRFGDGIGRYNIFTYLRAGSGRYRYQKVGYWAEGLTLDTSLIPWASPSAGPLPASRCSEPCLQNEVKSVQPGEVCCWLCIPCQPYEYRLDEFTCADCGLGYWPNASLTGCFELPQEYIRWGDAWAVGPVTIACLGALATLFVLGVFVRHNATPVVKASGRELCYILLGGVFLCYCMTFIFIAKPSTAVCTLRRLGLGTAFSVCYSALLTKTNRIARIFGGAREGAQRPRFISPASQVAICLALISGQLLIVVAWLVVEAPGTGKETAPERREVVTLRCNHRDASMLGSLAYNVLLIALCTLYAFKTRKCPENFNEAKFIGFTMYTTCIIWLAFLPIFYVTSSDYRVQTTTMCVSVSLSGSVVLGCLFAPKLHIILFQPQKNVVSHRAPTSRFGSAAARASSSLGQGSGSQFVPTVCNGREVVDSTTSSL
# [5] = target: hERG (Homo sapiens, UniProt Q12809); experiment: Inhibition of human ERG expressed in HEK293 cells at 3 uM by patch clamp assay; format: cell-based; settings: HEK293 cells expressing hERG
# Summary of the method: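 HEK293 cells stably expressing hERG, whole-cell currents recorded by automated patch clamp in extracellular solution (mM: 150 NaCl, 4 KCl, 1 MgCl2, 1.8 CaCl2, 10 HEPES, 5 glucose, pH 7.4). Vehicle (0.1% DMSO) applied for 5 min, then compound at 0.1, 0.3 and 3 μM, each applied twice (n = 3). Effect taken after 5 min as the mean current of three pulses; residual current compared with vehicle.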
# [6] = Tmax in Sprague-Dawley rat at […], iv or 10 mg/kg, po; format: ADME, organism-based; settings: in vivo
# [7] = Clearance in Sprague-Dawley rat at […], iv; format: ADME, organism-based; design: dose 2.5 mg/kg, route intravenous; settings: in vivo
# [8] = Half life in Sprague-Dawley rat at […], iv; format: ADME, organism-based; design: dose 2.5 mg/kg, route intravenous; settings: in vivo
# [9] = AUC (0 to infinity) in Sprague-Dawley rat at 10 mg/kg, po; format: ADME, organism-based; design: time infinity, dose 10 mg/kg, route oral; settings: plasma
# [10] = Ratio of drug level in brain to plasma in Swiss mouse at 10 mg/kg, sc administered as single dose measured 1 hr post dose; format: ADME, organism-based; design: dose 10 mg/kg, route subcutaneous; settings: read-out: BPR
# Summary of the method: (§1)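 Swiss mice given a single 10 mg/kg sc dose at 1 mg/mL in 20% HP-β-CD + HCl solution, pH 4. Brain and plasma levels taken 1 h post dose. Values are geometric means of at least two runs.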
# [11] = Cmax in Sprague-Dawley rat at […], iv or 10 mg/kg, po; format: ADME, organism-based; settings: in vivo
# [12] = Oral bioavailability in Sprague-Dawley rat at 10 mg/kg; format: ADME, organism-based; settings: in vivo
# [13] = Volume of distribution at steady state in Sprague-Dawley rat at […], iv or 10 mg/kg, po; format: ADME, organism-based; settings: in vivo, read-out: Vdss
# [14] = Drug level in Swiss mouse brain at 10 mg/kg, sc administered as single dose measured 1 hr post dose; format: ADME, organism-based; design: dose 10 mg/kg, route subcutaneous; settings: read-out: Drug uptake; summary of the method: as §1
# [15] = Plasma concentration in Swiss mouse at 10 mg/kg, sc administered as single dose measured 1 hr post dose; format: ADME, organism-based; design: dose 10 mg/kg, route subcutaneous; summary of the method: as §1
# Chain of hERG (Q12809 whole entry): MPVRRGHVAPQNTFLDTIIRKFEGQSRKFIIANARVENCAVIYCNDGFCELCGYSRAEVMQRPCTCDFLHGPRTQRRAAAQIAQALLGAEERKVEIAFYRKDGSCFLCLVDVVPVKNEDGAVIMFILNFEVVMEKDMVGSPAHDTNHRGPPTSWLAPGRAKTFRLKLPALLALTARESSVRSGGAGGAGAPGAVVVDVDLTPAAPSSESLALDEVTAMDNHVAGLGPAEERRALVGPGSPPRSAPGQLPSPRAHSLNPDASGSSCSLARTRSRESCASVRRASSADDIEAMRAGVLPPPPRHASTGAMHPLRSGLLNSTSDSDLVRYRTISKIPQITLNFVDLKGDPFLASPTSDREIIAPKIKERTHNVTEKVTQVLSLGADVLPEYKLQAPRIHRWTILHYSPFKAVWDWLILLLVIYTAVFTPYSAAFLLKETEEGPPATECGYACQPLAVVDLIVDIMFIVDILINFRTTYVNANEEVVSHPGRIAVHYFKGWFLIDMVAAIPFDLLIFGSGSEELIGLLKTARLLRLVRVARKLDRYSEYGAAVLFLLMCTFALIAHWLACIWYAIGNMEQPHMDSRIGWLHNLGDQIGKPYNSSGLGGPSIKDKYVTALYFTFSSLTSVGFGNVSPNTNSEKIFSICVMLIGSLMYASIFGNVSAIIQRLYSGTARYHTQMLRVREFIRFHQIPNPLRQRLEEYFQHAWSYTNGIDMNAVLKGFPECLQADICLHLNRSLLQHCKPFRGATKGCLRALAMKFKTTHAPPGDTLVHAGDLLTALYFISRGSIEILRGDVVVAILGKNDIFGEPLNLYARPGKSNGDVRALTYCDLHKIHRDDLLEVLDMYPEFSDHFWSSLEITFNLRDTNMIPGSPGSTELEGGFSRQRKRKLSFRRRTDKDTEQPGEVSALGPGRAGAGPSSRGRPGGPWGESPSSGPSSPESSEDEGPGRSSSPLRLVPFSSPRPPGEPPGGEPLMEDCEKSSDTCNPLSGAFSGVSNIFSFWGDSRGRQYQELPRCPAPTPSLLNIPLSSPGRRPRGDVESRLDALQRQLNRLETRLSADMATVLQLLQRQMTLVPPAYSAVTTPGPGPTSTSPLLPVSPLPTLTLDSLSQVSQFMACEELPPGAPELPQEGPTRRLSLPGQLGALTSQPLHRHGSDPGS
smiles,measurement,setting,value
CCCc1cnc2c(C#N)c(N3CCC(c4ccccc4)CC3)ccn12,Emax,[1],254%
same,"metabolised at […], 5 µM",[2],74%
same,"metabolised at […], 5 µM",[3],81%
Clc1c(N2CCN(c3ccccc3)CC2)ccn2c(CC3CC3)nnc12,Emax,[1],308%
same,"metabolised at […], 5 µM",[2],62%
same,EC50,[4],944 nM
same,"metabolised at […], 5 µM",[3],53%
N#Cc1c(N2CCC(c3ccccc3)CC2)ccn2c(CC(F)(F)F)nnc12,Emax,[1],277%
same,"metabolised at […], 5 µM",[2],9%
same,"metabolised at […], 5 µM",[3],10%
same,inhibition at 3 µM,[5],33%
CCCc1nnc2c(C#N)c(N3CCC(c4ccccc4)CC3)ccn12,Emax,[1],272%
same,"metabolised at […], 5 µM",[2],25%
same,EC50,[4],299 nM
same,"metabolised at […], 5 µM",[3],40%
FC(F)(F)Cc1nnc2c(Cl)c(N3CCC(F)(c4ccccc4)CC3)ccn12,Tmax,[6],1.7 h
same,clearance,[7],18 mL/min/kg
same,Emax,[1],310%
same,"metabolised at […], 5 µM",[2],39%
same,half-life,[8],2.6 h
same,"metabolised at […], 5 µM",[3],25%
same,AUC(0-inf),[9],5990 ng·h/mL
same,Kp at 1 h,[10],1.4
same,inhibition at 3 µM,[5],42%
same,Cmax,[11],807 ng/mL
same,bioavailability,[12],63%
same,Vd,[13],1.9 L/kg
Clc1c(N2CCC(c3ccccc3)CC2)ccn2c(CC3CC3)nnc12,Emax,[1],343%
same,"metabolised at […], 5 µM",[2],56%
same,concentration at 1 h,[14],3830 ng/mL
same,Kp at 1 h,[10],1.4
same,inhibition at 3 µM,[5],99%
same,concentration at 1 h,[15],2660 ng/mL
CC(C)(C)c1nnc2c(C#N)c(N3CCC(c4ccccc4)CC3)ccn12,Emax,[1],207%
same,EC50,[4],1230 nM
FC(F)(F)c1c(N2CCC(c3cccnc3)CC2)ccn2c(CC3CC3)nnc12,Emax,[1],268%
same,"metabolised at […], 5 µM",[2],31%
same,EC50,[4],519 nM
same,"metabolised at […], 5 µM",[3],78%
N#Cc1c(N2CCC(c3ccccc3)CC2)ccn2c(CC(F)(F)F)cnc12,Emax,[1],259%
same,"metabolised at […], 5 µM",[2],24%
same,EC50,[4],125 nM
same,"metabolised at […], 5 µM",[3],41%
FC(F)(F)Cc1nnc2c(Cl)c(N3CCC(c4ccccc4)CC3)ccn12,Emax,[1],300%
same,"metabolised at […], 5 µM",[2],13%
same,EC50,[4],55 nM
same,concentration at 1 h,[14],2090 ng/mL
same,"metabolised at […], 5 µM",[3],8%
same,Kp at 1 h,[10],1.8
same,inhibition at 3 µM,[5],71%
same,concentration at 1 h,[15],1160 ng/mL
FC(F)(F)c1c(N2CCC(F)(c3ccccc3)CC2)ccn2c(CC3CC3)nnc12,Emax,[1],292%
same,"metabolised at […], 5 µM",[2],18%
same,"metabolised at […], 5 µM",[3],13%
same,inhibition at 3 µM,[5],84%
CCCCc1nnc2c(C(F)(F)F)c(N3CCC(c4ccccc4)CC3)ccn12,Emax,[1],364%
same,"metabolised at […], 5 µM",[2],33%
same,"metabolised at […], 5 µM",[3],54%
same,inhibition at 3 µM,[5],91%
CCc1nnc2c(Cl)c(N3CCC(c4ccccc4)CC3)ccn12,Emax,[1],262%
same,"metabolised at […], 5 µM",[2],57%
same,EC50,[4],386 nM
same,"metabolised at […], 5 µM",[3],39%
same,inhibition at 3 µM,[5],43%
FC(F)(F)C1(c2ccccc2)CCN(c2ccn3c(CC4CC4)nnc3c2Cl)CC1,Tmax,[6],1.3 h
same,clearance,[7],77 mL/min/kg
same,Emax,[1],243%
same,"metabolised at […], 5 µM",[2],56%
same,half-life,[8],2.1 h
same,"metabolised at […], 5 µM",[3],41%
same,AUC(0-inf),[9],1160 ng·h/mL
same,Kp at 1 h,[10],1.6
same,inhibition at 3 µM,[5],42%
same,Cmax,[11],289 ng/mL
same,bioavailability,[12],53%
same,Vd,[13],5.1 L/kg
CCc1cnc2c(C#N)c(N3CCC(c4ccccc4)CC3)ccn12,Emax,[1],225%
same,"metabolised at […], 5 µM",[2],74%
same,"metabolised at […], 5 µM",[3],82%
N#Cc1c(N2CCC(c3ccccc3)CC2)ccn2c(CN3CCCC3)nnc12,Emax,[1],240%
same,"metabolised at […], 5 µM",[2],38%
same,EC50,[4],1120 nM
same,"metabolised at […], 5 µM",[3],88%
FC(F)(F)c1c(N2Cc3ccccc3C2)ccn2c(CC3CC3)nnc12,Emax,[1],330%
same,"metabolised at […], 5 µM",[2],50%
same,EC50,[4],400 nM
same,"metabolised at […], 5 µM",[3],89%
CCc1nnc2c(C#N)c(N3CCC(c4ccccc4)CC3)ccn12,Emax,[1],247%
same,"metabolised at […], 5 µM",[2],11%
same,concentration at 1 h,[14],135 ng/mL
same,"metabolised at […], 5 µM",[3],7%
same,Kp at 1 h,[10],0.2
same,inhibition at 3 µM,[5],20%
same,concentration at 1 h,[15],672 ng/mL
CCc1nnc2c(C(F)(F)F)c(N3CCC(c4ccccc4)CC3)ccn12,Tmax,[6],0.7 h
same,clearance,[7],53 mL/min/kg
same,Emax,[1],334%
same,"metabolised at […], 5 µM",[2],29%
same,EC50,[4],116 nM
same,half-life,[8],1.9 h
same,"metabolised at […], 5 µM",[3],42%
same,AUC(0-inf),[9],1010 ng·h/mL
same,Kp at 1 h,[10],1.3
same,inhibition at 3 µM,[5],36%
same,Cmax,[11],359 ng/mL
same,bioavailability,[12],35%
same,Vd,[13],1.4 L/kg
N#Cc1c(N2CCC(c3ccccc3)CC2)ccn2c(CC3CC3)nnc12,Emax,[1],278%
same,"metabolised at […], 5 µM",[2],6%
same,"metabolised at […], 5 µM",[3],25%
FC(F)(F)c1c(N2CCC(c3ccccc3)C2)ccn2c(CC3CC3)nnc12 (racemic),Emax,[1],175%
same,"metabolised at […], 5 µM",[2],38%
same,EC50,[4],1230 nM
same,"metabolised at […], 5 µM",[3],72%
COCc1nnc2c(C#N)c(N3CCC(c4ccccc4)CC3)ccn12,Emax,[1],196%
same,"metabolised at […], 5 µM",[2],12%
same,EC50,[4],468 nM
same,"metabolised at […], 5 µM",[3],31%
FC(F)(F)c1c(N2CCc3ccccc3C2)ccn2c(CC3CC3)nnc12,Emax,[1],278%
same,"metabolised at […], 5 µM",[2],52%
same,EC50,[4],149 nM
same,"metabolised at […], 5 µM",[3],86%
Fc1ccc(C2CCN(c3ccn4c(CC5CC5)nnc4c3C(F)(F)F)CC2)c(F)c1,Emax,[1],306%
same,"metabolised at […], 5 µM",[2],2%
same,EC50,[4],10 nM
same,"metabolised at […], 5 µM",[3],16%
same,inhibition at 3 µM,[5],91%
